Experimental data: ChEMBL document CHEMBL2385070, “Selective inhibition of bacterial and human topoisomerases by N-arylacyl O-sulfonated aminoglycoside derivatives” (ACS Med Chem Lett, 2013)
Active and inactive are the calls of the source. No cut-off for these calls is given here.

Tests used:
[1] = target: T1, DNA topoisomerase 1 (Homo sapiens) (UniProt P11387); assay: Inhibition of human DNA topoisomerase 1 at 200 uM relative to control
T1 sequence (whole entry): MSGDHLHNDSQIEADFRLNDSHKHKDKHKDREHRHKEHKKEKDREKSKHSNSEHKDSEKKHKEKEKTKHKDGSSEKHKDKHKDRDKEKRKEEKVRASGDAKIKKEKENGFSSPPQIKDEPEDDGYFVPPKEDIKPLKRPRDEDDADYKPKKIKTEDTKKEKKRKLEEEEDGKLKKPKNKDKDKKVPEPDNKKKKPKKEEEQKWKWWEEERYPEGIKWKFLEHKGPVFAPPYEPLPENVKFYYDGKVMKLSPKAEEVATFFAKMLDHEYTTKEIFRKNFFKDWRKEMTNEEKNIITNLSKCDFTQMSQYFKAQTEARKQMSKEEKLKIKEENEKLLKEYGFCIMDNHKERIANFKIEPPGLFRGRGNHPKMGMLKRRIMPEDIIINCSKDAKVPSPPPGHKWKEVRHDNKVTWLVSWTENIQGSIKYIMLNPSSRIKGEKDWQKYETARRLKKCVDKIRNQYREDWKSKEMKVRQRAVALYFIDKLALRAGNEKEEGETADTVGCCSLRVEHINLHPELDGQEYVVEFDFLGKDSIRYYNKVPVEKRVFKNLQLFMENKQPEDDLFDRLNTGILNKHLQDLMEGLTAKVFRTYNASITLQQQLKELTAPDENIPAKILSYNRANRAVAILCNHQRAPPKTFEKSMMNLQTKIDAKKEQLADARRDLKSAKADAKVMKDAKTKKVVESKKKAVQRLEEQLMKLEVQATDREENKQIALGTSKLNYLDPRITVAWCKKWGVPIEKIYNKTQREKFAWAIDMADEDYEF

[2] = target: DNA topoisomerase 2-alpha (Homo sapiens) (UniProt P11388); assay: Inhibition of human DNA topoisomerase 2 at 200 uM relative to control
DNA topoisomerase 2-alpha (Homo sapiens), sequence (P11388 whole entry): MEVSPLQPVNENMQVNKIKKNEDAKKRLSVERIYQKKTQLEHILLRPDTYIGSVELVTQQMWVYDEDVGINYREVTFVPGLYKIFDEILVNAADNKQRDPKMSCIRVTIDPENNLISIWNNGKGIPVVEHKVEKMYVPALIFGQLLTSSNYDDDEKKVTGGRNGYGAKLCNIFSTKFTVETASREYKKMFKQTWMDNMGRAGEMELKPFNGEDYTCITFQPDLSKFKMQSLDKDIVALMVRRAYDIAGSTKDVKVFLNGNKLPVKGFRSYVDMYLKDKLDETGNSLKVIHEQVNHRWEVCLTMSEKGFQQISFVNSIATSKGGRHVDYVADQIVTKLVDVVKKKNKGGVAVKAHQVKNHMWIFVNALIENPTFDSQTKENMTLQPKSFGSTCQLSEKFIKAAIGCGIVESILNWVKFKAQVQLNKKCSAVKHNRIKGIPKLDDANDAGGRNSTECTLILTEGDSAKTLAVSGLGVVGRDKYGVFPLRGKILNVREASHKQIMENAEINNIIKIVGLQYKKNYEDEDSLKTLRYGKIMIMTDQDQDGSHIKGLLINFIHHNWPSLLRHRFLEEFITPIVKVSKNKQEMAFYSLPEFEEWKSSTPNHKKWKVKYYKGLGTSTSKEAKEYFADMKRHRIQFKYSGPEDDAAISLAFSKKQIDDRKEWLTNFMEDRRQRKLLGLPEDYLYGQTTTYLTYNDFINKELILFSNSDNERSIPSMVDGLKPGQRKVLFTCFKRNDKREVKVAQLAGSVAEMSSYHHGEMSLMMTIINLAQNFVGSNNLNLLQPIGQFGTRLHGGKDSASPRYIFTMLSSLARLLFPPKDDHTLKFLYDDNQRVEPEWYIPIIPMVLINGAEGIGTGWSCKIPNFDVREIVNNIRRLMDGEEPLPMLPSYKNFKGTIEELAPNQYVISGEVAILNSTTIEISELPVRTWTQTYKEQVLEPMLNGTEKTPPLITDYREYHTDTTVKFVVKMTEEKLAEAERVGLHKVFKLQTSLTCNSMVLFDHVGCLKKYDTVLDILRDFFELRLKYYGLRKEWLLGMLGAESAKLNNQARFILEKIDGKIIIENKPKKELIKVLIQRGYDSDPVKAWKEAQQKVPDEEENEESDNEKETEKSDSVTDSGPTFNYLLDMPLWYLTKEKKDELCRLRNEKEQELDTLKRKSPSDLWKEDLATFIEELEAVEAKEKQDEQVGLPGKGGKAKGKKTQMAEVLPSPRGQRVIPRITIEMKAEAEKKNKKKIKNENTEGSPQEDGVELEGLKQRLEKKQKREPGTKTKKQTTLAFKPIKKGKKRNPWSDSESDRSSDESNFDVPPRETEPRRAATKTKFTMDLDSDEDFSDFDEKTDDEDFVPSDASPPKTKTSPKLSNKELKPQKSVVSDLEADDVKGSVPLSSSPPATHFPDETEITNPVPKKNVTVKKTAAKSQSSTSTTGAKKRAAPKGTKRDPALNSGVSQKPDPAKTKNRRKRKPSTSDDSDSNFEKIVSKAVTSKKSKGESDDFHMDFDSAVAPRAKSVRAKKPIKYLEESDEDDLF

[3] = test system: Escherichia coli; assay: Inhibition of Escherichia coli DNA topoisomerase 4 at 200 uM relative to control
[4] = test system: Escherichia coli; assay: Inhibition of Escherichia coli DNA gyrase catalytic activity at 200 uM relative to control
Method in brief: (§1)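 E. coli gyrase was incubated with relaxed DNA, either without compound or with compound at 200 μM; titrations also used 20, 50 and 100 μM. Gel lanes included a no-enzyme control and an enzyme-without-compound control, and supercoiling was scored from the lane pattern. In the summary table, + denotes greater than 95% inhibition.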

[5] = test system: Escherichia coli; assay: Inhibition of Escherichia coli DNA topoisomerase 4 assessed as blockade of ciprofloxacin-induced pBR322 DNA cleavage at 200 uM after 10 mins by agarose gel electrophoresis
Method in brief: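 E. coli Topo IV was incubated with plasmid DNA and ciprofloxacin with or without compound. Ciprofloxacin traps the enzyme–DNA ternary complex, and nicked and linear DNA products were scored on the gel against the supercoiled substrate.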

[6] = test system: Escherichia coli; assay: Inhibition of Escherichia coli DNA topoisomerase 4-mediated decatenation of kinetoplast DNA at 200 uM after 15 mins by agarose gel electrophoresis
[7] = test system: Escherichia coli; assay: Inhibition of Escherichia coli DNA topoisomerase 4-mediated relaxation of negatively supercoiled pBR322 DNA at 200 uM after 15 mins by agarose gel electrophoresis
[8] = test system: Escherichia coli; assay: Inhibition of Escherichia coli DNA gyrase-mediated supercoiling of relaxed I-DNA after 15 mins by agarose gel electrophoresis; method in brief: as §1

| Structure (SMILES) | inhibition [1] | inhibition [2] | inhibition [3] | inhibition [4] | inhibition [5] | inhibition [6] | inhibition [7] | inhibition [8] |
| --- | --- | --- | --- | --- | --- | --- | --- | --- |
| O=C(NC[C@@H]1O[C@H](O[C@H]2[C@@H](O)[C@H](O[C@@H]3[C@@H](O)[C@H](NC(=O)OCc4ccccc4)C[C@H](NC(=O)OCc4ccccc4)[C@H]3O[C@H]3O[C@H](CNC(=O)OCc4ccccc4)[C@@H](O)[C@H](O)[C@H]3NC(=O)OCc3ccccc3)O[C@@H]2CO)[C@H](NC(=O)OCc2ccccc2)[C@@H](O)[C@@H]1O)OCc1ccccc1 | inactive | inactive | inactive | inactive |  |  |  |  |
| CN(C(=O)c1ccccc1)[C@@H]1[C@@H](O[C@H]2O[C@H](CO)[C@@H](NC(=O)c3ccccc3)[C@H](O)[C@H]2O)O[C@H]2C[C@@H](NC(=O)c3ccccc3)[C@@H](O[C@H]3[C@H](O)[C@@H](O)[C@H](NC(=O)c4ccccc4)C[C@@H]3NC(=O)c3ccccc3)O[C@@H]2[C@@H]1O |  |  |  |  | Active |  |  |  |
| CC(=O)NC[C@@H]1O[C@H](O[C@H]2[C@@H](O)[C@H](O[C@@H]3[C@@H](O)[C@H](NC(C)=O)C[C@H](NC(C)=O)[C@H]3O[C@H]3O[C@H](CNC(C)=O)[C@@H](O)[C@H](O)[C@H]3NC(C)=O)O[C@@H]2CO)[C@H](NC(C)=O)[C@@H](O)[C@@H]1O | inactive | inactive | inactive | inactive |  |  |  |  |
| O=C(Cc1ccccc1)NC[C@H]1O[C@H](O[C@H]2[C@H](O)[C@@H](O[C@H]3O[C@H](CO)[C@@H](O)[C@H](NC(=O)Cc4ccccc4)[C@H]3O)[C@H](NC(=O)Cc3ccccc3)C[C@@H]2NC(=O)Cc2ccccc2)[C@H](O)[C@@H](O)[C@@H]1O | inactive | inactive | inactive | inactive |  |  |  |  |
| CN(C(=O)OCc1ccccc1)[C@@H]1[C@@H](O[C@H]2O[C@H](CO)[C@@H](NC(=O)OCc3ccccc3)[C@H](O)[C@H]2O)O[C@H]2C[C@@H](NC(=O)OCc3ccccc3)[C@@H](O[C@H]3[C@H](O)[C@@H](O)[C@H](NC(=O)OCc4ccccc4)C[C@@H]3NC(=O)OCc3ccccc3)O[C@@H]2[C@@H]1O | inactive | inactive | inactive | inactive |  |  |  |  |
| O=C(NC[C@H]1O[C@H](O[C@H]2[C@H](O)[C@@H](O[C@H]3O[C@H](CO)[C@@H](O)[C@H](NC(=O)c4ccccc4)[C@H]3O)[C@H](NC(=O)c3ccccc3)C[C@@H]2NC(=O)c2ccccc2)[C@H](O)[C@@H](O)[C@@H]1O)c1ccccc1 | inactive | inactive | inactive | inactive |  |  |  |  |
| O=C(Cc1ccccc1)NC[C@@H]1O[C@H](O[C@H]2[C@@H](O)[C@H](O[C@@H]3[C@@H](O)[C@H](NC(=O)Cc4ccccc4)C[C@H](NC(=O)Cc4ccccc4)[C@H]3O[C@H]3O[C@H](CNC(=O)Cc4ccccc4)[C@@H](O)[C@H](O)[C@H]3NC(=O)Cc3ccccc3)O[C@@H]2CO)[C@H](NC(=O)Cc2ccccc2)[C@@H](O)[C@@H]1O | inactive | inactive | inactive | inactive |  |  |  |  |
| O=C(NC[C@H]1O[C@H](O[C@H]2[C@H](O)[C@@H](O[C@H]3O[C@H](CO)[C@@H](O)[C@H](NC(=O)OCc4ccccc4)[C@H]3O)[C@H](NC(=O)OCc3ccccc3)C[C@@H]2NC(=O)OCc2ccccc2)[C@H](O)[C@@H](O)[C@@H]1O)OCc1ccccc1 | inactive | inactive | inactive | inactive |  |  |  |  |
| O=C(NC[C@@H]1O[C@H](O[C@H]2[C@@H](OS(=O)(=O)O)[C@H](O[C@@H]3[C@@H](OS(=O)(=O)O)[C@H](NC(=O)OCc4ccccc4)C[C@H](NC(=O)OCc4ccccc4)[C@H]3O[C@H]3O[C@H](CNC(=O)OCc4ccccc4)[C@@H](OS(=O)(=O)O)[C@H](OS(=O)(=O)O)[C@H]3NC(=O)OCc3ccccc3)O[C@@H]2COS(=O)(=O)O)[C@H](NC(=O)OCc2ccccc2)[C@@H](OS(=O)(=O)O)[C@@H]1OS(=O)(=O)O)OCc1ccccc1 |  |  |  |  | Active | Active | Active | Dose-dependent effect |
